From ChEMBL document CHEMBL2396641, “Synthesis, antioxidant, and antimicrobial evaluation of some 2-arylbenzimidazole derivatives” (Bioorg Med Chem Lett, 2013)
≈ marks a conversion by molar mass, not a printed value. Calls of active or inactive are those of the source. No cut-off for these calls is given here.

Experiments:
A549 [1] = assay: Antioxidant activity in human A549 cells assessed as inhibition of AAPH-induced oxidative stress at 50 uM after 2 hrs by flow cytometric analysis relative to control; assay type: functional; settings: A549, 2 h
Outline: (§1)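 A549 cells pretreated with AAPH 1 h to induce ROS stress, then compound added; intracellular ROS (hydrogen peroxides, hydroxyl radicals) quantified with DCFH-DA, by fluorescence imaging (×200) or flow cytometry; one representative of three independent experiments.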

A549 [2] = assay: Antioxidant activity in human A549 cells assessed as protection against H2O2-induced cell death at 50 to 100 uM preincubated for 1 hr prior to H2O2-challenge measured after 24 hrs by SRB assay; assay type: functional, cell-based
A549 [3] = assay: Antioxidant activity in human A549 cells assessed as inhibition of AAPH-induced oxidative stress at 100 uM after 2 hrs by flow cytometric analysis relative to control; assay type: functional; settings: A549, 2 h; outline: as §1
Bacillus cereus = assay: Antibacterial activity against Bacillus cereus after 24 hrs by agar dilution method; assay type: functional
[4] = system: Radical scavenging activity; assay: Antioxidant activity assessed as DPPH radical scavenging activity after 30 mins by spectrophotometric analysis; assay type: functional
Outline: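 DPPH radical bleaching followed as loss of absorbance at 517 nm; IC50 derived; mean ± SD, n = 3.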

Pseudomonas aeruginosa = assay: Antibacterial activity against Pseudomonas aeruginosa after 24 hrs by agar dilution method; assay type: functional
[5] = Antioxidant activity assessed as superoxide radical anion scavenging activity by spectrophotometric analysis; assay type: functional
A549 [6] = assay: Antioxidant activity in human A549 cells assessed as decrease in AAPH-induced oxidative stress after 2 hrs by DCFH-DA staining-based fluorescent microscopic analysis; assay type: functional, cell-based; outline: as §1
Escherichia coli = assay: Antibacterial activity against Escherichia coli after 24 hrs by agar dilution method; assay type: functional
Staphylococcus aureus = assay: Antibacterial activity against Staphylococcus aureus after 24 hrs by agar dilution method; assay type: functional
[7] = system: Staphylococcus epidermidis; assay: Antibacterial activity against Staphylococcus albus after 24 hrs by agar dilution method; assay type: functional
NIH3T3 = assay: Cytotoxicity against mouse NIH/3T3 cells after 48 hrs by SRB assay; assay type: cell-based; settings: NIH3T3, 48 h
[8] = Antioxidant activity assessed as ferric ion reducing ability after 20 mins by spectrophotometric analysis; assay type: functional
[9] = Antioxidant activity assessed as hydroxyl radical scavenging activity after 1 hr by spectrophotometric analysis; assay type: functional

In the case of `COc1cc(O)ccc1-c1nc2cc(O)ccc2[nH]1`, the inhibition at 50 µM (A549 [1]) is reported as 25.3%, the Activity (A549 [2]) is reported as “Active” and the inhibition at 100 µM (A549 [3]) is reported as 70.4%. For the same compound, the MIC (Bacillus cereus) was > 200 µM, the EC50 [4] was 27 µM and the MIC (Pseudomonas aeruginosa) was > 200 µM. The EC50 [5] was > 200 µM, the Activity (A549 [6]) was “Active” and the MBC (Escherichia coli) was 25 µM (≈ 6.41 µg/mL). The MIC (Escherichia coli) was 12.5 µM (≈ 3.2 µg/mL), the MIC (Staphylococcus aureus) was > 200 µM and the MIC [7] was > 200 µM. For the same compound, the IC50 (NIH3T3) was > 200 µM, the Activity [8] was “Dose-dependent effect” and the EC50 [9] was 46 µM.
